Measurements from ChEMBL document CHEMBL4138058, “Design and synthesis of novel selective estrogen receptor degradation inducers based on the diphenylheptane skeleton” (Medchemcomm, 2017).
pIC50: −log10 of the molar value.

What was measured:
[1] = biological target: T1, Estrogen receptor (Homo sapiens) (UniProt P03372); assay: Downregulation of ERalpha expression in human MCF7 cells after 6 hrs by Western blot method; type: cell-based
T1 sequence (whole entry): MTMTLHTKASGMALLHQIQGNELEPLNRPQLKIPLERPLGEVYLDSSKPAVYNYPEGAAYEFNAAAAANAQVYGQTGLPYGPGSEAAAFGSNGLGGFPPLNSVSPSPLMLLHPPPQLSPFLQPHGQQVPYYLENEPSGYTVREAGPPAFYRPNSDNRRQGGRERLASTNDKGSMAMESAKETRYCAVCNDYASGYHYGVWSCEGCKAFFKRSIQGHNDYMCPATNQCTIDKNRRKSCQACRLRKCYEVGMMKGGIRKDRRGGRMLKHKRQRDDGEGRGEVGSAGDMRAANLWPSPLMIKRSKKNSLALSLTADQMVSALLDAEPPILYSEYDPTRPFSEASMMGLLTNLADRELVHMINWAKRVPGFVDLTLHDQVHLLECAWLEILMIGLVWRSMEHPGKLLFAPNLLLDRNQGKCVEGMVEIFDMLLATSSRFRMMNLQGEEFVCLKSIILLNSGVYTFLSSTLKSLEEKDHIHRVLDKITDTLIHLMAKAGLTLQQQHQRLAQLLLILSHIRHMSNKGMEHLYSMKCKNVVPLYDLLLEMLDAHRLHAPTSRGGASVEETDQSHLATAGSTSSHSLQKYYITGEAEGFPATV
In short: (§1)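 MCF-7 cells kept in DMEM with 10% FBS, kanamycin and 10 μg/mL insulin, then exposed to compounds for 6 h. Lysates made in SDS buffer (0.1 M Tris-HCl pH 8.0, 10% glycerol, 1% SDS), boiled, BCA-normalized and run on SDS-PAGE. Blots probed with anti-ERα, AR, AhR or VDR and β-actin or lamin B. Chemiluminescence quantified as target/loading-protein ratio; means ± S.E., n=3.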

[2] = biological target: T1, Estrogen receptor (Homo sapiens); assay: Downregulation of ERalpha expression in human MCF7 cells at 3 uM after 6 hrs by Western blot method relative to beta-actin; type: cell-based; in short: as §1
[3] = biological target: T2, Androgen receptor (Homo sapiens) (UniProt P10275); assay: Downregulation of androgen receptor expression in human MCF7 cells at 3 uM after 6 hrs by Western blot method relative to lamin B; type: cell-based; in short: as §1
T2 sequence (whole entry): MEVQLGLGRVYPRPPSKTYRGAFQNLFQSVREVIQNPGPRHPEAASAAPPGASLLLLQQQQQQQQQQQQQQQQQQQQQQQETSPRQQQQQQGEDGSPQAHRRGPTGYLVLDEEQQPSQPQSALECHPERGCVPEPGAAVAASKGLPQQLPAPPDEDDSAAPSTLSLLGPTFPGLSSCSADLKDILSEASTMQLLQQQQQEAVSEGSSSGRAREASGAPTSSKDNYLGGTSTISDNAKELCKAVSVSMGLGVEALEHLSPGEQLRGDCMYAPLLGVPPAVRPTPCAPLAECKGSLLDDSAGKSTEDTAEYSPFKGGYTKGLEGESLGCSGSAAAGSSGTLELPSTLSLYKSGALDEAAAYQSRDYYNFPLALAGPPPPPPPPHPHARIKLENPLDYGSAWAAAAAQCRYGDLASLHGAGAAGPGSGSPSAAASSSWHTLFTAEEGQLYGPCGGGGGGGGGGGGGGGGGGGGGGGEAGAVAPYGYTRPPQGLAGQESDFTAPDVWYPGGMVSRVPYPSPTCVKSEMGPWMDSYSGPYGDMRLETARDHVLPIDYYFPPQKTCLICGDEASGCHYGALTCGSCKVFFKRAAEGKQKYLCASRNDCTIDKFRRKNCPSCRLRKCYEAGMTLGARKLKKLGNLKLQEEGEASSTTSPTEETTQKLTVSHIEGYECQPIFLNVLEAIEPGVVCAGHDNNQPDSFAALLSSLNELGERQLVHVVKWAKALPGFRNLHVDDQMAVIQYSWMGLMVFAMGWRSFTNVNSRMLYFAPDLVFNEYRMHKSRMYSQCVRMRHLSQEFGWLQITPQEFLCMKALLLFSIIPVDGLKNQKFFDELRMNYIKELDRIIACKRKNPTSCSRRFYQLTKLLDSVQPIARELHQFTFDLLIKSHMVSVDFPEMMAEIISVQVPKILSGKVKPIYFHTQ

[4] = biological target: T3, Aryl hydrocarbon receptor (Homo sapiens, UniProt P35869); assay: Downregulation of AhR expression in human MCF7 cells at 3 uM after 6 hrs by Western blot method relative to lamin B; type: cell-based; conditions: mcf7, 6 h; in short: as §1
T3 sequence (P35869 whole entry): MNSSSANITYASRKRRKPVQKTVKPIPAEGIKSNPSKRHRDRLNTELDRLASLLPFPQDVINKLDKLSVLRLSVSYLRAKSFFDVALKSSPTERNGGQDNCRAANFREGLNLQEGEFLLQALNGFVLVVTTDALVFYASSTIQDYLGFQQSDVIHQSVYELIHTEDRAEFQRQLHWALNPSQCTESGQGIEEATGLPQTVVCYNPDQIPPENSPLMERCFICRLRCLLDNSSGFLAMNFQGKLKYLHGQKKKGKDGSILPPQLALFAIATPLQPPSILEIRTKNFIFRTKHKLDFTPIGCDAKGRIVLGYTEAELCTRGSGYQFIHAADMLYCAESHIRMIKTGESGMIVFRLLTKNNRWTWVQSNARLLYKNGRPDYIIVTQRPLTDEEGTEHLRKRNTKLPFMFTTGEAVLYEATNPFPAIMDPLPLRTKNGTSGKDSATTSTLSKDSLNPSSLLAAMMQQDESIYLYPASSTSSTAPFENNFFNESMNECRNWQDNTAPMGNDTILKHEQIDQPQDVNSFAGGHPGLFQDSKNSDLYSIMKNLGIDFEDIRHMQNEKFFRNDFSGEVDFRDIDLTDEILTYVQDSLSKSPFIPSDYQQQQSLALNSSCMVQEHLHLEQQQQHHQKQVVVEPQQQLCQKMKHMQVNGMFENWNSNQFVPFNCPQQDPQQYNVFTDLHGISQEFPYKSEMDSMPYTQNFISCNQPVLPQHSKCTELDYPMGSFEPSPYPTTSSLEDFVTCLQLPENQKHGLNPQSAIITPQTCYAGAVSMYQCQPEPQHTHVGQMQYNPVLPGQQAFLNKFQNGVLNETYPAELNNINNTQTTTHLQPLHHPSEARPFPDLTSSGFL

[5] = biological target: T2, Androgen receptor (Homo sapiens); assay: Downregulation of androgen receptor expression in human MCF7 cells at 10 uM after 6 hrs in presence of proteasome inhibitor MG132 by Western blot method relative to lamin B; type: cell-based; in short: as §1
[6] = biological target: T3, Aryl hydrocarbon receptor; assay: Downregulation of AhR expression in human MCF7 cells at 1 uM after 6 hrs in presence of proteasome inhibitor MG132 by Western blot method relative to lamin B; type: cell-based; conditions: mcf7, 6 h; in short: as §1
Estrogen receptor = biological target: T4, Estrogen receptor (Homo sapiens, UniProt P03372); assay: Displacement of Fluormone ES2 Green from full-length untagged human ERalpha expressed in insect cells after 2 hrs by fluorescence polarization assay
T4 sequence (P03372 whole entry): T1 sequence (whole entry)

Activity [1]: Dose-dependent effect
Activity [2]: 57%
Activity [3]: 106%
Activity [4]: 80%
Activity [5]: 77%
Activity [6]: 105%
pIC50 (Estrogen receptor): 8.31
Structure (SMILES): CCCCCCCCCCNCCOc1ccc(C(CCC)(CCC)c2ccc(O)c(C)c2)cc1C
